For one compound, Activity, inhibition and IC50 results are on record in ChEMBL document CHEMBL3860061, “A Novel Parkinson's Disease Drug Candidate with Potent Anti-neuroinflammatory Effects through the Src Signaling Pathway” (J Med Chem, 2016).

For test [1], the system named is Mus musculus. The test can be described thus: Antineuro-inflammatrory activity in alpha-syn A53T transgenic B6C3H mouse assessed as decrease in IL-1beta level in midbrain at 10 to 20 mg/kg dosed once daily for 12 consecutive weeks by ELISA. The format is functional, organism-based. The procedure, abridged:
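Male B6;C3H mice expressing mutant α-syn (A53T), from 4 months old, given agent (5, 10, 20 mg/kg) or L-DOPA 20 mg/kg in 0.5% CMC-Na once daily for 12 weeks. Wild-type controls received vehicle. Midbrain homogenised in non-denaturing lysis buffer with protease inhibitor; IL-1β or TNF-α measured by ELISA, n = 6, mean ± SD.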
A general note: ELISA stands for enzyme-linked immunosorbent assay.

For test [2], the system named is Mus musculus. As to the kind of experiment: Effect on GSK3beta protein expression level in midbrain of MPTP/probenecid-induced chronic C57/BL mouse Parkinson's disease model at 5 to 20 mg/kg dosed once daily for 7 weeks post 10 doses of MPTP/probenecid for 5 weeks by Western blot analysis. The test is classed as functional, organism-based.
For test [3], the system named is Mus musculus. As to the kind of experiment: Antineuro-inflammatrory activity in MPTP/probenecid-induced chronic C57/BL mouse Parkinson's disease model assessed as decrease in IL-1beta level in midbrain at 10 to 20 mg/kg dosed once daily for 7 weeks post 10 doses of MPTP/probenecid for 5 weeks measured after last MPTP/probenecid dose for 5 weeks by ELISA. The format is functional, organism-based. The procedure, abridged: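 Male C57/BL mice (22–25 g) received 10 doses of MPTP hydrochloride (25 mg/kg in saline, s.c.) plus probenecid (250 mg/kg in DMSO, i.p.) over 5 weeks. Only mice failing the rotarod afterwards were randomised to agent (5, 10, 20 mg/kg) or L-DOPA 20 mg/kg in 0.5% CMC-Na, once daily for 7 weeks. Midbrain lysate in non-denaturing buffer with protease inhibitor; IL-1β or TNF-α by ELISA, n = 6.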

In test [4] the target is Proto-oncogene tyrosine-protein kinase Src (Rattus norvegicus) (UniProt Q9WUD9). As to the kind of experiment: Inhibition of Src in Sprague-Dawley rat primary microglia cells assessed as suppression of LPS-stimulated PTEN phosphorylation at Tyr-240 residue at 10 uM preincubated for 1 hr followed by LPS challenge measured after 3 hrs by Western blot analysis. Put shortly:
(§1)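 Primary microglia from 1-day-old Sprague-Dawley rat brains, grown to confluence 12–14 days, shaken off astroglia (>98% pure). Agent at 10 µM added 1 h before LPS 100 ng/mL. Phosphorylated Src, Akt and PTEN measured 3 h later by Western blot, n = 4.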

Test [5] deals with Proto-oncogene tyrosine-protein kinase Src (Mus musculus, UniProt P05480). As to the kind of experiment: Inhibition of Src in mouse BV2 cells assessed as suppression of LPS-induced NO release preincubated for 1 hr followed by LPS addition measured after 24 hrs by Griess assay. The test is classed as cell-based, BV-2. The procedure, abridged: (§2)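 BV-2 cells in DMEM/10% FBS, plated at 5×10^3 per well. After 24 h, treated at 100, 50, 10, 5, 1 and 0.1 µM; 1 h later LPS 300 ng/mL added. After another 24 h, nitrite in the medium measured by Griess assay.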
Sequence of Proto-oncogene tyrosine-protein kinase Src (P05480 2-535 limits assumed): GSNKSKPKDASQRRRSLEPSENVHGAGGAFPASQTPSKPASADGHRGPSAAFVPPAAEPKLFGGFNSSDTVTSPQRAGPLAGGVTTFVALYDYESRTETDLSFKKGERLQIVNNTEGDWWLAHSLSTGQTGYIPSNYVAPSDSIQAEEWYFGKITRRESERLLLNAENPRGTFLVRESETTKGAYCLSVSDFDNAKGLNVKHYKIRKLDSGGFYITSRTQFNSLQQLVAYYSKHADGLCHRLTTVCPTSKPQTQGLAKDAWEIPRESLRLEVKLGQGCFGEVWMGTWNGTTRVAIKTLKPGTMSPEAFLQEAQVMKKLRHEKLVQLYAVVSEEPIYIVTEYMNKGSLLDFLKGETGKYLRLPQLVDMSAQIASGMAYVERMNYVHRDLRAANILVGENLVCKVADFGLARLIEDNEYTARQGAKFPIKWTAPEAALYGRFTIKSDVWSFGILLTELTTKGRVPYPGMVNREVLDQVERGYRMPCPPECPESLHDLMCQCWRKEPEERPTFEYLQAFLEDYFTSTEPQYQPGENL
In general terms: Griess reagent forms a coloured azo dye with nitrite.

The subject of test [6] is Mus musculus. As to the kind of experiment: Increase in dopamine levels in alpha-syn A53T transgenic B6C3H mouse striatum at 10 to 20 mg/kg dosed once daily for 12 consecutive weeks by HPLC analysis. The format is functional, organism-based. Put shortly: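 α-syn A53T transgenic B6;C3H mice, dosed from 4 months of age once daily for 12 weeks with agent (5–20 mg/kg) or L-DOPA 20 mg/kg in 0.5% CMC-Na. Striatum sonicated in 0.6 N perchloric acid, phosphate/citrate/EDTA solution added, centrifuged; dopamine by HPLC, n = 8.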

Test [7] relates to Mus musculus. The test can be described thus: Neuroprotective activity in MPTP-induced subacute C57/BL mouse Parkinson's disease model assessed as reversal of decline of TH-positive neuron levels in substantia nigra at 10 to 20 mg/kg […] dosed 30 mins prior to each MPTP injection for 5 days and administered continuously for 7 days post last MPTP dose by 3,3'-diaminobenzidine staining based light microscopic analysis. The format is functional, organism-based. Put shortly:
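Sub-acute MPTP model (30 mg/kg i.p. × 5 days) with agent (5–20 mg/kg) or L-DOPA pre-dosing and 7 days of continued dosing. Fixed brains cut at 40 µm on a freezing microtome; coronal nigral sections stained with anti-TH and DAB/peroxide; TH-positive cells counted blind by light microscopy.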

In test [8] the target is Proto-oncogene tyrosine-protein kinase Src (Rattus norvegicus) (UniProt Q9WUD9). As to the kind of experiment: Inhibition of Src in Sprague-Dawley rat primary mixed mesecephalic neuron/glial cells assessed as suppression of LPS-induced IL-1beta expression at 10 uM preincubated for 1 hr followed by LPS challenge measured after 5 hrs by ELISA. The procedure, abridged:
(§3)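 Mixed mesencephalic neuron/glia cultures from E14 Sprague-Dawley rats, used at 7 days. Agent at 10 µM added 1 h before LPS 100 ng/mL; IL-1β and TNF-α in medium measured by ELISA after 5 h, n = 6.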

The subject of test [9] is Mus musculus. As to the kind of experiment: Effect on ROCK1 protein expression level in midbrain of MPTP/probenecid-induced chronic C57/BL mouse Parkinson's disease model at 5 to 20 mg/kg dosed once daily for 7 weeks post 10 doses of MPTP/probenecid for 5 weeks by Western blot analysis. The test is classed as functional, organism-based. (A western blot detects proteins with antibodies after separation by electrophoresis.)

Test [10] addresses Proto-oncogene tyrosine-protein kinase Src (Mus musculus) (UniProt P05480). The test can be described thus: Inhibition of Src signaling pathway in mouse BV2 cells assessed as suppression of LPS-induced NO release at 0.1 to 100 uM preincubated for 1 hr followed by LPS addition measured after 24 hrs relative to control by Griess assay. The test is classed as cell-based. The settings on record: BV-2. Put shortly: as §2

Test [11] deals with Mus musculus. As to the kind of experiment: Neuroprotective activity in MPTP-induced subacute C57/BL mouse Parkinson's disease model assessed as improvement in motor behavior at 5 to 20 mg/kg […] dosed 30 mins prior to each MPTP injection for 5 days and administered continously for 7 days post last MPTP dose by rotarod test. The test is classed as functional, organism-based. The procedure, abridged: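 Sub-acute MPTP model (30 mg/kg i.p. × 5 days) in male C57/BL mice. Agent (5–20 mg/kg) or L-DOPA 20 mg/kg given 30 min before each injection and for 7 days after. Rotarod at 14 rpm, up to 120 s, fall latency over three trials 1 h apart. Pole test: 50 cm pole, descent scored 1–5, two trials 1 h apart, pre-trained. n = 15.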

The test system of test [12] is Mus musculus. The test can be described thus: In vivo inhibition of Src in MPTP/probenecid-induced chronic C57/BL mouse Parkinson's disease model assessed as effect on NOS1 expression level in midbrain at 5 to 20 mg/kg co-administered with L-DOPA once in a day for 7 weeks post 10 doses of MPTP for 5 weeks by Western blot analysis. The test is classed as functional, organism-based.

Test [13] concerns the target Proto-oncogene tyrosine-protein kinase Src (Rattus norvegicus) (UniProt Q9WUD9). As to the kind of experiment: Inhibition of Src in Sprague-Dawley rat primary microglia cells assessed as suppression of LPS-stimulated Akt phosphorylation at Ser-473 residue at 10 uM preincubated for 1 hr followed by LPS challenge measured after 3 hrs by Western blot analysis. Put shortly:
as §1

Test [14] relates to Mus musculus. As to the kind of experiment: In vivo inhibition of Src in MPTP/probenecid-induced chronic C57/BL mouse Parkinson's disease model assessed as effect on Akt expression level in midbrain at 5 to 20 mg/kg […] once in a day for 7 weeks post 10 doses of MPTP for 5 weeks by Western blot analysis. The test is classed as functional, organism-based.

Test [15] concerns the target Proto-oncogene tyrosine-protein kinase Src (Rattus norvegicus) (UniProt Q9WUD9). The test can be described thus: Inhibition of Src in Sprague-Dawley rat primary mixed mesecephalic neuron/glial cells assessed as suppression of LPS-induced TNFalpha expression at 10 uM preincubated for 1 hr followed by LPS challenge measured after 5 hrs by ELISA. The procedure, abridged: as §3

Molecules are shown by their SMILES. Activity calls are given as the source filed them. No cut-off for these calls is given here.

Sequence of Proto-oncogene tyrosine-protein kinase Src (Rattus norvegicus) (Q9WUD9 2-536 limits assumed): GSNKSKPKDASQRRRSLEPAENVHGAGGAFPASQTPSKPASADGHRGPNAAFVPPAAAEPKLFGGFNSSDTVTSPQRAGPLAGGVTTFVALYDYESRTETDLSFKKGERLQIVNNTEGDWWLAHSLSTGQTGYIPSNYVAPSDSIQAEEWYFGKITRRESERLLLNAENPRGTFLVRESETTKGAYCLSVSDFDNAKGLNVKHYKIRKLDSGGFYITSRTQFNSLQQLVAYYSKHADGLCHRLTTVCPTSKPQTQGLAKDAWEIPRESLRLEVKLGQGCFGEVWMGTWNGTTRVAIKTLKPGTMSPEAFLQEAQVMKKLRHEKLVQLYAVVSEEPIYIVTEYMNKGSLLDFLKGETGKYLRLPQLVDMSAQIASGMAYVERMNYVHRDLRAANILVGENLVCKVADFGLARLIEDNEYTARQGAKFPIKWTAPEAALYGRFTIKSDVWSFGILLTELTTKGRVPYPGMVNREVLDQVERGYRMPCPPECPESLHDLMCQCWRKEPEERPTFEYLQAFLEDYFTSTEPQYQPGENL
Sequence of Proto-oncogene tyrosine-protein kinase Src (Mus musculus) (P05480 2-535 limits assumed): as the sequence (P05480 2-535 limits assumed) above

A word on the IC50: it is the midpoint of a concentration-inhibition curve. As for `COc1cc(OC)c(CN[C@@H](CO)C(=O)O)c(OC)c1`, the result in [1], in test [2], in [3], in test [6], in test [7] and in test [9] was Active. Moreover, the result in test [11] was Active. In addition, the inhibition entry in [4], in test [8], in test [10], in test [12], in test [13] and in test [14] was “Active” in each case. Besides, the inhibition entry in [15] was “Active”. In addition, the IC50 in test [5] amounted to 6.6 µM.
